From ChEMBL document CHEMBL3739417, “Synthesis and biological evaluation of novel 4,5-disubstituted 2H-1,2,3-triazoles as cis-constrained analogues of combretastatin A-4” (2015)

How the values were obtained:
Format in all cases: functional
[1] = Growth inhibition of human HOP62 cells after 48 hrs by sulforhodamine B assay; conditions: HOP-62, 48 h
Procedure, shortened: (§1)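 NCI-60 panel screen by SRB assay (Rubinstein method). Percentage growth taken from optical density of SRB colour, read before and 48 hrs after exposure to compound or vehicle control. All analogues first screened at 10^-5 M. Analogues giving 60% growth inhibition at that level in at least eight lines then went to a five-concentration dose-response study.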

A549 = assay: Growth inhibition of human A549/ATCC cells after 48 hrs by sulforhodamine B assay; conditions: A549, 48 h; procedure, shortened: as §1
KM12 = assay: Growth inhibition of human KM12 cells after 48 hrs by sulforhodamine B assay; conditions: KM12, 48 h; procedure, shortened: as §1
ACHN = assay: Growth inhibition of human ACHN cells after 48 hrs by sulforhodamine B assay; procedure, shortened: as §1
A498 = assay: Growth inhibition of human A498 cells after 48 hrs by sulforhodamine B assay; conditions: A498, 48 h
Procedure, shortened: (§2)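 NCI-60 sulforhodamine B screen. Compounds were first tested at a single dose of 10⁻⁵ M; hits, defined as ≥60% growth inhibition in at least eight lines, went on to a five-concentration dose–response. SRB optical density was read before and 48 h after exposure to compound or vehicle. Percentage growth was calculated from OD.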

[2] = Growth inhibition of human LOXIMVI cells after 48 hrs by sulforhodamine B assay; conditions: LOX IMVI; procedure, shortened: as §1
[3] = Growth inhibition of human OVCAR3 cells after 48 hrs by sulforhodamine B assay; conditions: OVCAR-3, 48 h; procedure, shortened: as §2
MCF7 = assay: Growth inhibition of human MCF7 cells after 48 hrs by sulforhodamine B assay; conditions: MCF7, 48 h; procedure, shortened: as §1
SR = assay: Growth inhibition of human SR cells after 48 hrs by sulforhodamine B assay; procedure, shortened: as §1
[4] = Growth inhibition of human SF295 cells after 48 hrs by sulforhodamine B assay; conditions: SF-295, 48 h; procedure, shortened: as §1
[5] = Growth inhibition of human HOP92 cells after 48 hrs by sulforhodamine B assay; conditions: HOP-92, 48 h; procedure, shortened: as §1
[6] = Growth inhibition of human IGROV1 cells after 48 hrs by sulforhodamine B assay; conditions: IGROV-1, 48 h; procedure, shortened: as §1
K562 = assay: Growth inhibition of human K562 cells after 48 hrs by sulforhodamine B assay; conditions: K562, 48 h; procedure, shortened: as §1
SK-MEL-5 = assay: Growth inhibition of human SK-MEL-5 cells after 48 hrs by sulforhodamine B assay; conditions: SK-MEL-5, 48 h; procedure, shortened: as §1
[7] = Growth inhibition of human PC3 cells after 48 hrs by sulforhodamine B assay; conditions: PC-3, 48 h; procedure, shortened: as §1
[8] = Growth inhibition of human SF268 cells after 48 hrs by sulforhodamine B assay; conditions: SF-268, 48 h; procedure, shortened: as §1
MDA-MB-468 = assay: Growth inhibition of human MDA-MB-468 cells after 48 hrs by sulforhodamine B assay; conditions: MDA-MB-468, 48 h; procedure, shortened: as §1
MDA-MB-231 = assay: Growth inhibition of human MDA-MB-231 cells after 48 hrs by sulforhodamine B assay; conditions: MDA-MB-231, 48 h; procedure, shortened: as §1
NCI-H23 = assay: Growth inhibition of human NCI-H23 cells after 48 hrs by sulforhodamine B assay; conditions: NCI-H23, 48 h; procedure, shortened: as §1
[9] = Growth inhibition of human NCI-ADR-RES cells after 48 hrs by sulforhodamine B assay; procedure, shortened: as §1
[10] = Growth inhibition of human COLO205 cells after 48 hrs by sulforhodamine B assay; conditions: COLO 205, 48 h; procedure, shortened: as §1
SK-MEL-2 = assay: Growth inhibition of human SK-MEL-2 cells after 48 hrs by sulforhodamine B assay; conditions: SK-MEL-2, 48 h; procedure, shortened: as §1
[11] = Growth inhibition of human HCT116 cells after 48 hrs by sulforhodamine B assay; conditions: HCT-116, 48 h; procedure, shortened: as §1
786-0 = assay: Growth inhibition of human 786-0 cells after 48 hrs by sulforhodamine B assay; conditions: 786-0, 48 h; procedure, shortened: as §1
HT-29 = assay: Growth inhibition of human HT-29 cells after 48 hrs by sulforhodamine B assay; conditions: HT-29, 48 h; procedure, shortened: as §1
CAKI-1 = assay: Growth inhibition of human CAKI-1 cells after 48 hrs by sulforhodamine B assay; conditions: CAKI-1, 48 h; procedure, shortened: as §1
[12] = Growth inhibition of human SKOV3 cells after 48 hrs by sulforhodamine B assay; conditions: SK-OV-3, 48 h; procedure, shortened: as §1
CCRF-CEM = assay: Growth inhibition of human CCRF-CEM cells after 48 hrs by sulforhodamine B assay; procedure, shortened: as §1
[13] = Growth inhibition of human MOLT4 cells after 48 hrs by sulforhodamine B assay; conditions: MOLT-4, 48 h; procedure, shortened: as §1
NCI-H460 = assay: Growth inhibition of human NCI-H460 cells after 48 hrs by sulforhodamine B assay; conditions: NCI-H460, 48 h; procedure, shortened: as §1
[14] = Growth inhibition of human HCT15 cells after 48 hrs by sulforhodamine B assay; conditions: HCT-15, 48 h; procedure, shortened: as §1
[15] = Growth inhibition of human RPMI8226 cells after 48 hrs by sulforhodamine B assay; conditions: RPMI-8226, 48 h; procedure, shortened: as §1
[16] = Growth inhibition of human HCC2998 cells after 48 hrs by sulforhodamine B assay; conditions: HCC 2998, 48 h; procedure, shortened: as §1
[17] = Growth inhibition of human SNB75 cells after 48 hrs by sulforhodamine B assay; conditions: SNB-75, 48 h; procedure, shortened: as §1
U-251 = assay: Growth inhibition of human U251 cells after 48 hrs by sulforhodamine B assay; conditions: U-251, 48 h; procedure, shortened: as §1
[18] = Growth inhibition of human HL-60(TB) cells after 48 hrs by sulforhodamine B assay; conditions: HL-60, 48 h; procedure, shortened: as §1
[19] = Growth inhibition of human SW620 cells after 48 hrs by sulforhodamine B assay; conditions: SW-620, 48 h; procedure, shortened: as §1
[20] = read-out: LD50 (the source's name)

In the case of `COc1ccc(-c2n[nH]nc2-c2cc(OC)cc(OC)c2)cc1`, the GI50 [1] is reported as 25 nM, the LC50 (concentration killing 50% of cells) ([1]; read-out: LD50) is reported as > 100000 nM and the GI50 (A549) is reported as 37 nM. The CC50 (A549; [20]) was > 100000 nM, the GI50 (KM12) was 30 nM and the LC50 (concentration killing 50% of cells) (KM12; read-out: LD50) was > 100000 nM. For the same compound, the GI50 (ACHN) was 145 nM, the CC50 (ACHN; [20]) was > 100000 nM and the GI50 (A498) was < 10 nM. The LC50 (50% net cell kill) (A498; read-out: LD50) was > 100000 nM, the GI50 [2] was 76 nM and the CC50 [2, 20] was > 100000 nM. The GI50 [3] was 24 nM, the LC50 (concentration giving 50% net cell kill) ([3]; read-out: LD50) was > 100000 nM and the GI50 (MCF7) was 25 nM. For the same compound, the CC50 (MCF7; [20]) was > 100000 nM, the GI50 (SR) was < 10 nM and the LC50 (concentration giving 50% net cell kill) (SR; read-out: LD50) was > 100000 nM. The GI50 [4] was 11 nM, the CC50 [4, 20] was > 100000 nM and the GI50 [5] was < 10 nM. For the same compound, the CC50 [5, 20] was > 100000 nM, the GI50 [6] was 51 nM and the CC50 [6, 20] was > 100000 nM. The GI50 (K562) was < 10 nM, the CC50 (K562; [20]) was > 100000 nM and the GI50 (SK-MEL-5) was 27 nM. For the same compound, the CC50 (SK-MEL-5; [20]) was > 100000 nM, the GI50 [7] was 42 nM and the CC50 [7, 20] was > 100000 nM. The GI50 [8] was 177 nM, the CC50 [8, 20] was > 100000 nM and the GI50 (MDA-MB-468) was 23 nM. For the same compound, the CC50 (MDA-MB-468; [20]) was > 100000 nM, the GI50 (MDA-MB-231) was 46 nM and the CC50 (MDA-MB-231; [20]) was > 100000 nM. For the same compound, the GI50 (NCI-H23) was 38 nM, the LC50 (concentration giving 50% cell kill) (NCI-H23; read-out: LD50) was > 100000 nM and the GI50 [9] was < 10 nM. For the same compound, the CC50 [9, 20] was > 100000 nM, the GI50 [10] was 149 nM and the CC50 [10, 20] was > 100000 nM. The GI50 (SK-MEL-2) was 56 nM, the CC50 (SK-MEL-2; [20]) was > 100000 nM and the GI50 [11] was < 10 nM. For the same compound, the CC50 [11, 20] was > 100000 nM, the GI50 (786-0) was 15 nM and the LC50 (concentration killing 50% of cells) (786-0; read-out: LD50) was > 100000 nM. The GI50 (HT-29) was 48 nM, the LC50 (concentration killing 50% of cells) (HT-29; read-out: LD50) was > 100000 nM and the GI50 (CAKI-1) was 50 nM. The CC50 (CAKI-1; [20]) was > 100000 nM, the GI50 [12] was 46 nM and the LC50 (concentration killing 50% of cells) ([12]; read-out: LD50) was > 100000 nM. For the same compound, the GI50 (CCRF-CEM) was 32 nM, the LC50 (concentration killing 50% of cells) (CCRF-CEM; read-out: LD50) was > 100000 nM and the GI50 [13] was 48 nM. The CC50 [13, 20] was > 100000 nM, the GI50 (NCI-H460) was 34 nM and the CC50 (NCI-H460; [20]) was > 100000 nM. For the same compound, the GI50 [14] was < 10 nM, the CC50 [14, 20] was > 100000 nM and the GI50 [15] was 37 nM. The CC50 [15, 20] was > 100000 nM, the GI50 [16] was 46 nM and the CC50 [16, 20] was > 100000 nM. For the same compound, the GI50 [17] was 14 nM, the CC50 [17, 20] was > 100000 nM and the GI50 (U-251) was 38 nM. The CC50 (U-251; [20]) was > 100000 nM, the GI50 [18] was 23 nM and the CC50 [18, 20] was > 100000 nM. The GI50 [19] was 30 nM and the LD50 (concentration killing 50% of cells) [19] was > 100 µM.
